# Assay outcomes as filed in PubChem BioAssay.
# Compounds with a hit are over-represented: about 4.3% of the library has one in this group of screens.
# APP 5'UTR act – activates APP 5'UTR luciferase reporter; actives 1% (n = 190,000); activation, % at 2 µM; AID 1276; SH-SY5Y APP 5'UTR luciferase reporter, luminescence; zero percent = DMSO vehicle wells;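 active = activation above a set limit, based on mean plus 3 SD of controls, cut at about 140% in these data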
# FLuc inh counter – inhibits firefly luciferase, flagging false hits in luciferase inhibition screens. P08659. ATPLite firefly luciferase biochemical luminescence, 10 min. inhibition, % at 10 µM. actives 1.5% (n = 200,000). AID 1006;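 active = inhibition above about 50% when tested at 10 µM, limit read from the data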
# Target sequence (P08659 whole entry, looked up): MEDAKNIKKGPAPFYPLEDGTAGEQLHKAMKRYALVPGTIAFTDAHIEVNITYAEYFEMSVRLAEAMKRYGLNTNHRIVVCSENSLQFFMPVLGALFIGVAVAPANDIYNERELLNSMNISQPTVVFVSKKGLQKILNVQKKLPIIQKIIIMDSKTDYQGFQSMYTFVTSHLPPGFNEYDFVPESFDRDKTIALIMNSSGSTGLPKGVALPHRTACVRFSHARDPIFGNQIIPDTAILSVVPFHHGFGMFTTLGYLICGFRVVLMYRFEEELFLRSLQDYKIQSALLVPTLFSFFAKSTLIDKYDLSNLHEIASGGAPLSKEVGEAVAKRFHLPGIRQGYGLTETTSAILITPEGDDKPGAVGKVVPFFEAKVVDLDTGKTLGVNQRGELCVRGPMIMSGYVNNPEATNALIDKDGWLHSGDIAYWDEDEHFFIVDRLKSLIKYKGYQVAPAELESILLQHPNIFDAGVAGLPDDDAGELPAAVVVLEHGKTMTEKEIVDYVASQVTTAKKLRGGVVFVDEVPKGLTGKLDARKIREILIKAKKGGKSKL
# NF-kB neuron act – compounds increasing NF-kB expression in human neuronal cells | NF-kB reporter expression; hits give high values | fold change at 12.5 µM | actives 1.6% (n = 190,000) | AID 1239; in the data active = fold change above about 3.3
# STAT1 act – increases IFN-gamma driven STAT1 reporter signal | NIH 3T3 STAT1-luciferase reporter, luminescence; 100% = IFN-gamma alone, no compound | activation (% of control), % at 5.5 µM | actives 2.6% (n = 200,000) | AID 932;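 active = activation above the screen-wide mean activation plus 3 SD, cut at about 130% in these data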;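 also: raw ratio to IFN-gamma control signal so 100% means no change and 0% no light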
# FLuc act counter – affects firefly luciferase, flagging false hits in luciferase stimulation screens. P08659. ATPlite luciferase biochemical, luminescence, 10 min; 0 = ATP-free wells, 1 = DMSO control. activation factor at 10 µM. 200,000 tested, under 10 active;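 active = luciferase activation factor, scaled between plate controls, of at least 2 with compound at 10 µM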
#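 System: luciferase plus luciferin reagent, cell-free; medium: PBS as buffer for the ATP substrate; dosing: test compounds dosed from 2 mM stocks in 100% DMSO; timing: 10 min post-reagent at room temperature; measured by: luminescence measurement of luciferase light output; evaluation: luciferase activation, seen as luminescence increase over controls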
# Active calls of the source: *; . = no result shown.
SMILES,APP 5'UTR act,FLuc inh counter,NF-kB neuron act,STAT1 act,FLuc act counter
Cc1c(C(=O)Nc2nc3ccccc3[nH]2)cccc1[N+](=O)[O-],54.4,17.1,1.52,109.0,0.8
Oc1ccc(Cl)cc1C=Nc1ccc(Br)cc1,-8.0,2.7,1.21,97.4,1
CC[n+]1c(/C=C/c2ccc(N(C)C)cc2)ccc2ccccc21,2.0,29.4,0.84,71.8,0.7
O=C(/C=C/c1ccccc1)C1C(=O)c2ccccc2C1=O,61.2,95.4*,2.61,110.9,0
N#C/C(=C\c1ccc([N+](=O)[O-])cc1)c1ccccn1,25.1,20.1,2.59,131.8*,0.8
Cc1ccc(OCC(=O)Nc2ccc3c(c2)OCO3)c(C)c1,25.3,54.5*,.,111.4,0.5
Cc1cccc(/C(N)=N/OC(=O)c2ccc(F)cc2)c1,112.6,96.6*,2.14,140.0*,0
Cc1ccc(Nc2nc(CSc3nnc(-c4ccccc4)n3C)cs2)cc1,37.1,85.8*,2.91,102.5,0.1
CC(C)c1ccc2oc3nc(N)c(C(=O)O)cc3c(=O)c2c1,.,94.8*,.,.,0.1
O=C(Nc1ccc(Cl)c(Cl)c1)Nc1nnc(CC2=CCCCC2)s1,2.4,-5.4,1.02,108.6,1.1
Cc1ccc(Cl)c(OCC(=O)Nc2ccc3c(c2)OCCO3)c1,159.5*,22.1,3.84*,123.2,0.8
Cc1csc(SCC(=O)c2cc(C)n(Cc3cccs3)c2C)n1,120.1,88.8*,0.73,75.0,0.1
Cc1ccc(N=Nc2c(N)nn3c(C)cc(C)nc23)cc1,0.4,-0.4,1.05,105.3,1
O=C(CSc1nccn1Cc1ccccc1)NCc1ccccc1,4.1,-1.1,1.42,100.5,1
COc1ccc(C(=O)COC(=O)c2cccnc2Cl)c(OC)c1,50.3,31.0,1.83,141.2*,0.7
COc1cc(-c2nc(-c3ccccn3)no2)cc(OC)c1OC,119.4,6.4,1.67,115.9,0.9
COc1cccc(NC(C)C(=O)Nc2cc([N+](=O)[O-])ccc2Cl)c1 (stereo unspecified),4.3,-3.5,1.22,95.6,1
C[n+]1c(/C=C/c2ccc3c(c2)OCO3)ccc2ccccc21,185.0*,6.2,0.58,114.6,0.9
COc1cc(C(=O)/C=C/Nc2ccc(NC(C)=O)cc2)cc(OC)c1OC,-2.8,4.2,0.85,105.3,1
O=C1CC(c2ccco2)CC(O)=C1C=Nc1cc(Cl)ccc1O (stereo unspecified),0.6,8.6,3.36*,90.7,0.9
O=C(c1ccccc1)N1CCN(c2ncnc3sc4c(c23)CCC4)CC1,15.6,2.5,0.48,86.0,1
Cc1ccc(NC(=O)c2ccc3c(c2)nnn3C)cc1,44.5,-1.1,1.92,115.2,1
C=CCN=c1scc(-c2ccccc2)n1/N=C/c1ccccn1,99.3,44.7,7.47*,214.7*,0.6
Cc1cccc(-n2cc(C(=O)O)c(=O)cc2C)c1,-15.7,0.0,0.92,99.7,1
COc1cccc(C(=O)NCC(=O)OCC(=O)c2ccccc2)c1,2.6,1.8,1.11,150.4*,1
SMILES,APP 5'UTR act,FLuc inh counter,NF-kB neuron act,STAT1 act,FLuc act counter
Cc1ccc(C(=O)NCC(=O)OCC(=O)c2cc(C)n(Cc3ccco3)c2C)cc1,18.9,8.6,1.24,94.1,0.9
COc1cc(/C=C(/C#N)C(=O)Nc2ccc(C)cc2)ccc1Oc1nc(Cl)ncc1F,-8.7,0.1,1.05,99.8,1
CCOC(=O)C1(Cc2ccc(Cl)cc2)CCN(C(=O)c2ccoc2)CC1,18.8,-5.6,0.97,95.0,1.1
COCc1nnc(NC(=O)c2sc3ccccc3c2Cl)s1,11.2,63.3*,1.74,101.4,0.4
C/C(=N\Nc1ccc(C(F)(F)F)cn1)c1ccncc1,30.2,-1.0,1.82,134.3*,1
CC(=O)c1c(C)[nH]c(C(=O)Nc2nccs2)c1C,57.9,14.3,2.58,132.9*,0.9
O=C(/C=C/c1ccco1)N1CCc2ccccc21,249.7*,82.3*,7.7*,90.0,0.2
CCN1CCc2c(C#N)c(N3CCOCC3)nc(NCc3ccccc3)c2C1,-8.0,-6.0,1.88,92.0,1.1
COCC(C)n1c(C)cc(C(=O)Cn2nc(C(=O)O)c3ccccc3c2=O)c1C (stereo unspecified),10.8,71.3*,0.71,110.7,0.3
O=C(c1ccc(-c2cc(Cl)ccc2Cl)o1)N1CCOCC1,2.1,4.6,1.37,102.2,1
CC(C)(C)n1ncc2c(=O)n(CC(=O)Nc3ccc(Cl)cc3)cnc21,-6.5,-3.1,1.13,96.2,1
Cc1ccc(Nc2nc(CSc3nnnn3C)cs2)cc1,71.4,61.5*,3.29,114.0,0.4
CCC(=O)N/C(N)=N/c1nc(C)c2cc(OC)ccc2n1,27.4,28.1,1.5,133.6*,0.7
CCCn1c(SCC(=O)Nc2ccccc2-c2ccccc2)nnc1-c1ccoc1C,22.3,-2.6,0.73,98.9,1
COCCn1c(-c2cc(OC)c(OC)c(OC)c2)nc2oc3ccccc3c(=O)c2c1=O,.,0.4,.,.,1
O=c1c2c3c(sc2nc2n1N=C(c1cccs1)CS2)CCCC3,12.9,76.2*,0.93,115.0,0.2
N#Cc1c(NCCO)nc(NCc2ccccc2)c2c1CCN(Cc1ccccc1)C2,-6.2,-9.6,5.81*,97.5,1.1
CN(/N=C\c1ccc(O)c(O)c1)c1nc(-c2ccccc2)cc(-c2ccccc2)n1,-34.7,4.8,1.25,108.0,1
COC(=O)C1=C(C)NC(C)=C(C(=O)OC)C1c1ccc(N(C)C)cc1,-17.2,-2.1,3.72*,89.3,1
Cc1[nH]n(-c2cccc(Cl)c2)c(=O)c1C=NCC(C)C,77.2,2.8,2.82,144.3*,1
COc1ccc2nc(NC(=O)C3COc4ccccc4O3)sc2c1 (stereo unspecified),131.5,15.4,3.43*,110.8,0.8
CCN1C(=O)C(CC(=O)Nc2ccc(F)cc2)N(CCCN2CCN(c3ccc(F)cc3)CC2)C1=S (stereo unspecified),21.3,-7.0,0.72,98.5,1.1
CC(C)(C)Nc1nc(NC(C)(C)C)nc(-n2ccnc2)n1,2.5,-3.0,0.87,106.5,1
Cc1ccc(-c2ccc(OCC(=O)N3CCOCC3)cc2)cc1,3.3,18.8,1.33,110.3,0.8
COc1ccccc1C(=O)NNC(=S)NC(=O)c1sc2ccccc2c1Cl,6.4,-1.8,0.92,102.1,1
COc1ccc(-n2ncc3c(NCCN4CCOCC4)ncnc32)cc1,58.8,6.1,0.64,124.6,0.9
Cc1ccc2nc(SCC(=O)Nc3cc(C(F)(F)F)ccc3N3CCOCC3)[nH]c2c1,-94.4,-3.4,3.57*,108.9,1
Cc1ccnc(NC(=O)c2sc3cc(Cl)ccc3c2Cl)c1,171.0*,49.6,3.57*,111.3,0.5
Cc1ccc(-n2nnnc2SCc2ccccn2)cc1C,24.3,0.7,1.35,105.9,1
